ChEMBL document CHEMBL1156267, “Studies of the synthesis of all stereoisomers of MG-132 proteasome inhibitors in the tumor targeting approach” (J Med Chem, 2010)
Calls of active or inactive are those of the source. No cut-off for these calls is given here. Square brackets hold non-standard residues; d marks the D form. Peptide text beside a SMILES is read from it. * marks the point of attachment. 1Nal = N[C@@H](Cc1cccc2ccccc12)C(=O)O; 2Nal = N[C@@H](Cc1ccc2ccccc2c1)C(=O)O; Cbz = O=C(OCc1ccccc1)*

Tests used:
[1] = Inhibition of peptidylglutamyl peptide hydrolyzing-like activity of 20S proteasome from human erythrocyte
Summary of the method: (§1)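 Substrates were Suc-Leu-Leu-Val-Tyr-AMC (chymotrypsin-like), Ac-Arg-Leu-Arg-AMC (trypsin-like) and Z-Leu-Leu-Glu-βNA (PGPH). Hydrolysis was read by fluorescence at ex 355 / em 460 nm against DMSO solvent controls.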

EMT6 [2] = experiment: Cytotoxicity against mouse EMT6 cells after 24 hrs by crystal violet staining
EMT6 [3] = experiment: Inhibition of proteasome in mouse EMT6 cell lysate assessed as cleavage of Suc-leu-leu-val-Tyr-AMC at 1000 nM after 15 mins; parameters: scale not given: the % may be the effect or the level left
J558L [4] = experiment: Inhibition of proteasome in mouse J558L cell lysate assessed as cleavage of Suc-leu-leu-val-Tyr-AMC at 1000 nM after 30 mins; parameters: scale not given: the % may be the effect or the level left
J558L [5] = experiment: Inhibition of proteasome in mouse J558L cell lysate assessed as cleavage of Suc-leu-leu-val-Tyr-AMC at 1000 nM after 15 mins; parameters: scale not given: the % may be the effect or the level left
EMT6 [6] = experiment: Inhibition of proteasome in mouse EMT6 cell lysate assessed as cleavage of Suc-leu-leu-val-Tyr-AMC at 100 nM after 30 mins; parameters: scale not given: the % may be the effect or the level left
J558L [7] = experiment: Inhibition of proteasome in mouse J558L cell lysate assessed as cleavage of Suc-leu-leu-val-Tyr-AMC at 100 nM after 60 mins; parameters: scale not given: the % may be the effect or the level left
[8] = Inhibition of chymotrypsin-like activity of 20S proteasome from human erythrocyte; summary of the method: as §1
EMT6 [9] = experiment: Inhibition of proteasome in mouse EMT6 cell lysate assessed as cleavage of Suc-leu-leu-val-Tyr-AMC at 100 nM after 60 mins; parameters: scale not given: the % may be the effect or the level left
J558L [10] = experiment: Inhibition of proteasome in mouse J558L cell lysate assessed as cleavage of Suc-leu-leu-val-Tyr-AMC at 100 nM after 30 mins; parameters: scale not given: the % may be the effect or the level left
J558L [11] = experiment: Inhibition of proteasome in mouse J558L cell lysate assessed as cleavage of Suc-leu-leu-val-Tyr-AMC at 1000 nM after 60 mins; parameters: scale not given: the % may be the effect or the level left
EMT6 [12] = experiment: Inhibition of proteasome in mouse EMT6 cell lysate assessed as cleavage of Suc-leu-leu-val-Tyr-AMC at 1000 nM after 60 mins; parameters: scale not given: the % may be the effect or the level left
J558L [13] = experiment: Inhibition of proteasome in mouse J558L cell lysate assessed as cleavage of Suc-leu-leu-val-Tyr-AMC at 100 nM after 15 mins; parameters: scale not given: the % may be the effect or the level left
EMT6 [14] = experiment: Inhibition of proteasome in mouse EMT6 cell lysate assessed as cleavage of Suc-leu-leu-val-Tyr-AMC at 1000 nM after 30 mins; parameters: scale not given: the % may be the effect or the level left
[15] = Inhibition of trypsin-like activity of 20S proteasome from human erythrocyte; summary of the method: as §1
EMT6 [16] = experiment: Inhibition of proteasome in mouse EMT6 cell lysate assessed as cleavage of Suc-leu-leu-val-Tyr-AMC at 100 nM after 15 mins; parameters: scale not given: the % may be the effect or the level left
J558L [17] = experiment: Cytotoxicity against mouse J558L cells after 24 hrs by MTT assay; type: functional, cell-based
Summary of the method: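 Murine J558L myeloma cells grown in RPMI-1640 with 10% heat-inactivated FCS, antibiotics, 2-mercaptoethanol and 2 mM L-glutamine. Cells were seeded at 3 × 10³ per well and compounds were added the next day. MTT at 1 mg/mL was present for the last 4 h. Cells were lysed in SDS/DMF buffer at pH 4.7 overnight and read at 570 nm. Viability is (A_e − A_b)×100/(A_c − A_b), relative to medium-only cultures.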

[18] = Inhibition of 20S proteasome from human erythrocyte; summary of the method: as §1

Row | SMILES | IC50 [1] [µM] | Activity (EMT6 [2]) | Activity (EMT6 [3]) [%] | Activity (J558L [4]) [%] | Activity (J558L [5]) [%] | Activity (EMT6 [6]) [%] | Activity (J558L [7]) [%] | IC50 [8] [µM] | Activity (EMT6 [9]) [%] | Activity (J558L [10]) [%] | Activity (J558L [11]) [%] | Activity (EMT6 [12]) [%] | Activity (J558L [13]) [%] | Activity (EMT6 [14]) [%] | IC50 [15] [µM] | Activity (EMT6 [16]) [%] | Activity (J558L [17]) | Ki [18] [nM]
1 | CC(C)C[C@@H](C=O)NC(=O)[C@@H](CC(C)C)NC(=O)[C@H](CC(C)C)NC(=O)OCc1ccccc1 | 2.95 | inactive | 5 | 21 | 11 | 22 | 50 | 0.22 | 31 | 36 | 38 | 13 | 25 | 7 | 34.4 | 17 | inactive | 
2 | CC(C)C[C@H](NC(=O)[C@@H](CC(C)C)NC(=O)OCc1ccccc1)C(=O)N[C@@H](C=O)CC(C)C | > 100 |  |  | 96 | 102 |  | 112 | > 100 |  | 110 | 99 |  | 100 |  | > 100 |  |  | 
3 | CC(C)C[C@H](C=O)NC(=O)[C@@H](CC(C)C)NC(=O)[C@@H](CC(C)C)NC(=O)OCc1ccccc1 | 11.3 |  | 62 | 66 | 58 | 90 | 89 | 9.81 | 91 | 89 | 71 | 78 | 87 | 70 | > 100 | 90 |  | 
4 | CC(C)C[C@@H](C=O)NC(=O)[C@H](Cc1cccc2ccccc12)NC(=O)[C@H](Cc1ccc2ccccc2c1)NC(=O)OCc1ccccc1 (Cbz-[2Nal]-[1Nal]-Leu-aldehyde) |  |  |  |  |  |  |  |  |  |  |  |  |  |  |  |  |  | 0.015
5 | CC(C)CC(NC(=O)[C@@H](CC(C)C)NC(=O)OCc1ccccc1)C(=O)N[C@H](C=O)CC(C)C (single isomer, unassigned; (+)) [listing 1 of 2 here] | > 100 |  |  |  |  |  |  | > 100 |  |  |  |  |  |  | > 100 |  |  | 
6 | CC(C)CC(NC(=O)[C@@H](CC(C)C)NC(=O)OCc1ccccc1)C(=O)N[C@H](C=O)CC(C)C (single isomer, unassigned; (+)) [listing 2 of 2 here] |  |  | 104 | 117 | 114 | 95 | 123 |  | 95 | 118 | 121 | 99 | 115 | 100 |  | 97 |  | 
7 | CC(C)CC(NC(=O)[C@@H](CC(C)C)NC(=O)OCc1ccccc1)C(=O)N[C@H](C=O)CC(C)C (stereo in doubt) [listing 1 of 2 here] | 17.2 |  |  |  |  |  |  | 1.79 |  |  |  |  |  |  |  |  |  | 
8 | CC(C)CC(NC(=O)[C@@H](CC(C)C)NC(=O)OCc1ccccc1)C(=O)N[C@H](C=O)CC(C)C (stereo in doubt) [listing 2 of 2 here] |  |  | 61 | 40 | 30 | 85 | 82 |  | 84 | 77 | 53 | 67 | 71 | 61 |  | 87 |  | 
9 | CC(C)C[C@@H](C=O)NC(=O)[C@H](CC(C)C)NC(=O)[C@H](CC(C)C)NC(=O)OCc1ccccc1 (stereo in doubt) |  |  | 29 | 72 | 71 | 77 | 95 |  | 86 | 91 | 74 | 50 | 84 | 37 |  | 71 |  | 
10 | CC(C)C[C@@H](C=O)NC(=O)[C@H](CC(C)C)NC(=O)[C@H](CC(C)C)NC(=O)OCc1ccccc1 (stereo in doubt) [MG-132] | > 100 |  |  |  |  |  |  | 5.46 |  |  |  |  |  |  | > 100 |  |  | 
11 | CC(C)C[C@@H](C=O)NC(=O)[C@H](CC(C)C)NC(=O)[C@H](CC(C)C)NC(=O)OCc1ccccc1 (stereo in doubt; 2) |  |  | 12 | 25 | 15 | 25 | 60 |  | 35 | 44 | 44 | 19 | 32 | 14 |  | 20 |  | 
12 | CC(C)C[C@@H](C=O)NC(=O)[C@H](CC(C)C)NC(=O)[C@H](CC(C)C)NC(=O)OCc1ccccc1 (stereo in doubt; 2) [MG-132] | 5.7 |  |  |  |  |  |  | 0.89 |  |  |  |  |  |  | 104 |  |  | 4
13 | CC(C)CC(NC(=O)[C@H](CC(C)C)NC(=O)OCc1ccccc1)C(=O)N[C@@H](C=O)CC(C)C (stereo in doubt; (+)) [listing 1 of 2 here] | > 100 |  |  |  |  |  |  | > 100 |  |  |  |  |  |  | > 100 |  |  | 
14 | CC(C)CC(NC(=O)[C@H](CC(C)C)NC(=O)OCc1ccccc1)C(=O)N[C@@H](C=O)CC(C)C (stereo in doubt; (+)) [listing 2 of 2 here] |  |  | 118 | 106 | 107 | 103 | 107 |  | 99 | 105 | 106 | 106 | 104 | 111 |  | 110 |  | 
15 | CC(C)CC(NC(=O)[C@H](CC(C)C)NC(=O)OCc1ccccc1)C(=O)N[C@@H](C=O)CC(C)C (stereo in doubt; (-)) [listing 1 of 2 here] | 22.8 |  |  |  |  |  |  | 0.97 |  |  |  |  |  |  | 91.3 |  |  | 
16 | CC(C)CC(NC(=O)[C@H](CC(C)C)NC(=O)OCc1ccccc1)C(=O)N[C@@H](C=O)CC(C)C (stereo in doubt; (-)) [listing 2 of 2 here] |  |  | 44 | 64 | 55 | 91 | 94 |  | 91 | 93 | 77 | 53 | 92 | 46 |  | 95 |  | 
17 | CC(C)C[C@H](NC(=O)[C@H](Cc1ccccc1)NC(=O)c1cnccn1)B(O)O [BORTEZOMIB] |  |  |  |  |  |  |  |  |  |  |  |  |  |  |  |  |  | 0.62
